Experimental data as given in article PMC4502975 (Angewandte Chemie (International Ed. in English), 2014).
“Also recorded” adds a separate entry of the source. Values belong to the compound of their own block, whether it stands above or below them.

Assays:
[1] = molecular target: T1, human AC (Homo sapiens, UniProt Q13510); test: Kinetic analysis of the AC reaction; type: biochemical; conditions: mean of two independent experiments
T1 sequence (Q13510 22-395): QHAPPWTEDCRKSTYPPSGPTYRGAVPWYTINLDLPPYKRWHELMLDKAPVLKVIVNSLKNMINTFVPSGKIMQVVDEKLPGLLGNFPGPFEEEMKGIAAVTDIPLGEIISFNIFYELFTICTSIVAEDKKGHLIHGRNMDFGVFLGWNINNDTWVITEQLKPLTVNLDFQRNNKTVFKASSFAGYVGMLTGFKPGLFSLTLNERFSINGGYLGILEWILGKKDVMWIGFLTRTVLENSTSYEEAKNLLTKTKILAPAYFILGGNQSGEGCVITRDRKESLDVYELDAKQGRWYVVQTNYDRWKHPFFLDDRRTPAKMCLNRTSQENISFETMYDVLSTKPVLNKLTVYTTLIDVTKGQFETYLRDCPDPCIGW
Outline: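 Kinetic analysis of the fluorescence-based AC reaction run with vehicle (1% DMSO) or test compound at 20 or 50 nm, n=6 each. Vmax given in relative fluorescence units; KM derived for each condition. Values are the mean of two independent experiments.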

[2] = molecular target: T2, purified recombinant human AC (Homo sapiens, UniProt Q13510); test: LC-MS study of covalent adduct with AC; type: binding; conditions: 1:10 protein:compound, 1 h, 37 °C, pH 4.5
T2 sequence (Q13510 143-395 limits assumed): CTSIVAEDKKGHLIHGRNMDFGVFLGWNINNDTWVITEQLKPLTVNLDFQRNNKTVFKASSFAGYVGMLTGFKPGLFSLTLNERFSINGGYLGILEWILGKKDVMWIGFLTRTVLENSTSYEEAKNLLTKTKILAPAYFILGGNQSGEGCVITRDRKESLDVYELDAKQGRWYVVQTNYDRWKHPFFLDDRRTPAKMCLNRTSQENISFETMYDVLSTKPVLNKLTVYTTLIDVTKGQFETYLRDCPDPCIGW
T2 sequence (Q13510 22-142 limits assumed): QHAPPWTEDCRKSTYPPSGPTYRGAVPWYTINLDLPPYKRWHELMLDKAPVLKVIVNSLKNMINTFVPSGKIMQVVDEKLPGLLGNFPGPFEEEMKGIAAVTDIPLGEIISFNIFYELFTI

[3] = Buffer stability in AC assay buffer pH 4.5 by LC-MS; type: physicochemical
[4] = molecular target: T1, human AC; test: Acid ceramidase; type: biochemical; conditions: for IC50 [nM] ±S.E.M on human AC: means of at least three determinations
[5] = Chemical stability in [D6]DMSO; type: physicochemical
[6] = test system: rat AC; conditions: read-out: IC50 for rat AC; cited from earlier work

Structure (SMILES): CN(CCCCc1ccccc1)C(=O)n1c(=O)oc2ccccc21 [9 c]
IC50 [nM] ±S.E.M on human AC [4]: no inhibitory activity; also recorded: no inhibition

Structure (SMILES): O=C(OCCCCc1ccccc1)n1c(=O)oc2ccccc21 [9 d]
IC50 [nM] ±S.E.M on human AC [4]: no inhibitory activity; also recorded: no inhibition

Structure (SMILES): O=C(CCCCCc1ccccc1)n1c(=O)oc2ccccc21 [9 e]
IC50 [nM] ±S.E.M on human AC [4]: Loss of activity; also recorded: no inhibition

Structure (SMILES): CCCCCCNC(=O)n1cc(F)c(=O)[nH]c1=O [carmofur, 5-fluoro-N-hexyl-2,4-dioxo-pyrimidine-1-carboxamide]
IC50 [6]: 29 nM

Second part, led by results:

Vmax ([1]; 9 a 20 nM): 7808 RFU
Vmax ([1]; 9 a 50 nM): 3889 RFU
half-life at 10 µM [3]: 2.1 ± 0.05 h
Structure (SMILES): O=C(NCCCCc1ccccc1)n1c(=O)oc2ccccc21 [9 a, 2-oxo-N-(4-phenylbutyl)-1,3-benzoxazole-3-carboxamide]
covalent binding to AC (LC-MS, tryptic peptide CTSIVAEDK) [2]: covalently binds to the catalytic cysteine, Cys-143

IC50 [nM] ±S.E.M on human AC [4]: not stable
chemical stability in [D6]DMSO [5]: limited chemical stability
Structure (SMILES): O=c1oc2ccccc2n1C(=S)NCCCCc1ccccc1 [9 b]

potency relative to 9 a ([4]; human AC): two-fold increase in potency
half-life at 10 µM [3]: 4.9 ± 0.5 h
Structure (SMILES): O=C(NCCCCc1ccccc1)n1c(=O)oc2cc(Br)ccc21 [16 a]

inhibition of AC in vitro ([4]; at 10 μM): did not inhibit
Structure (SMILES): O=c1[nH]c2ccc(-c3ccc(F)cc3)cc2o1 [compound 19]
